In ChEMBL document CHEMBL4765373, “Design, synthesis and biological evaluation of rasagiline-clorgyline hybrids as novel dual inhibitors of monoamine oxidase-B and amyloid-β aggregation against Alzheimer's disease” (Eur J Med Chem, 2020):
Activity calls are given as the source filed them. The calls are words filed in the database; no cut-off is given here.

Key:
[1] = target: T1, MAO-A (Homo sapiens, UniProt P21397); experiment: Inhibition of recombinant human MAOA expressed in baculovirus infected BTI insect cells at 100 uM using p-tyramine as substrate measured after 15 mins by Amplex red reagent based fluorescence assay relative to control; details: probe p-tyramine
T1 sequence (P21397 whole entry): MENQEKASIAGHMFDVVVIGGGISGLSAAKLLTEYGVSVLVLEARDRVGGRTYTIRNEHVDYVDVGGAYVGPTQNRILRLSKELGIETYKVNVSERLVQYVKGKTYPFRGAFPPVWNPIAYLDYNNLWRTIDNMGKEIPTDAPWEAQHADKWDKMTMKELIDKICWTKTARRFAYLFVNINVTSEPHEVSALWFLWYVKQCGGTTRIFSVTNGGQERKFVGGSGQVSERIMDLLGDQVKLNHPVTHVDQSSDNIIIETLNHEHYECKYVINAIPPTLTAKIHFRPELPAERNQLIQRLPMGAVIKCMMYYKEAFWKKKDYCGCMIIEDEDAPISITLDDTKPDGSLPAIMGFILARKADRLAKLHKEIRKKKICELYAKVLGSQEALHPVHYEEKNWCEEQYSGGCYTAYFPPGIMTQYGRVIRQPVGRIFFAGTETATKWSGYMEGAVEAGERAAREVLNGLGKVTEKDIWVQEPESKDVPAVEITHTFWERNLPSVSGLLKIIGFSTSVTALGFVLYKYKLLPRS
In short: (§1)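 Recombinant human MAO-A or MAO-B with p-tyramine substrate; H2O2 production detected by Amplex Red. Compounds diluted in DMSO/PBS (final DMSO <0.1%) and incubated with enzyme and substrate 15 min at 37 °C in the dark. Fluorescence read at ex/em 545/590 nm; mean ± SD of three independent experiments.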

[2] = target: T2, Amine oxidase [flavin-containing] B (Homo sapiens, UniProt P27338); experiment: biochemical; format: cell-based, BTI
T2 sequence (P27338 whole entry): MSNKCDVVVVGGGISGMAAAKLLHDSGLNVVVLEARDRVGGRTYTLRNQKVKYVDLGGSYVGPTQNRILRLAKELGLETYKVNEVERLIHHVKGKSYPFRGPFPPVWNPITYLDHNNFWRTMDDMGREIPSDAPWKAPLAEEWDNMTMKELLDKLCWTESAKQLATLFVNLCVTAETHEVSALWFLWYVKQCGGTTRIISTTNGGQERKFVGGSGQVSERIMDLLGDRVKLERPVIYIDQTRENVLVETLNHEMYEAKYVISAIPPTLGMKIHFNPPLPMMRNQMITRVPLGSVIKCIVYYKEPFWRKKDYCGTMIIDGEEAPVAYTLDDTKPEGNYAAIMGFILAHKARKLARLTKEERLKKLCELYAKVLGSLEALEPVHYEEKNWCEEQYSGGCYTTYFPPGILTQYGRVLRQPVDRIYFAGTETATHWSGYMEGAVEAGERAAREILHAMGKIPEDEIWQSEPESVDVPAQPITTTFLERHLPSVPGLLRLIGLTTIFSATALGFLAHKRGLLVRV

[3] = species: Homo sapiens; experiment: Selectivity index, ratio of IC50 for recombinant human MAOA expressed in baculovirus infected BTI insect cells to IC50 for recombinant human MAOB expressed in baculovirus infected BTI insect cells; in short: as §1
[4] = species: Homo sapiens; experiment: Inhibition of self-induced amyloid beta (1 to 42) (unknown origin) peptide aggregation at 25 uM measured after 48 hrs by thioflavin-T fluorescence assay relative to control
[5] = in vitro; details: PAMPA, pH 7.4
[6] = system: SH-SY5Y; experiment: Neuroprotective activity against 6-OHDA-induced cell death in human SH-SY5Y cells assessed as increase in cell survival at 1.563 to 25 uM incubated for 24 hrs by MTT assay; format: functional, cell-based; details: dose 1.563-25 µM
In short: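 SH-SY5Y cells co-incubated with 200 µM 6-OHDA and compound at 1.563, 3.125, 6.25, 12.5 or 25 µM for 24 h. Viability read by MTT assay against a 6-OHDA-only group. Means ± SEM of three independent experiments.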

[7] = target: T2, Amine oxidase [flavin-containing] B; experiment: Inhibition of recombinant human MAOB expressed in baculovirus infected BTI insect cells at 100 uM using p-tyramine as substrate measured after 15 mins by Amplex red reagent based fluorescence assay relative to control; details: 0.25 h; in short: as §1
[8] = target: T2, Amine oxidase [flavin-containing] B; experiment: Competitive inhibition of recombinant human MAOB expressed in baculovirus infected BTI insect cells at 2.5 to 10 nM using varying levels of p-tyramine as substrate by Lineweaver-Burk plot analysis; details: dose 2.5-10 nM
In short: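 Recombinant hMAO-B initial rates measured with and without inhibitor at 2.5, 5 and 10 nM. p-Tyramine substrate at 0.05, 0.1, 0.5, 1.0, 1.5 and 3.0 mM. H2O2 production read by Amplex Red fluorescence. Mechanism taken from overlaid Lineweaver–Burk reciprocal plots.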

[9] = species: Homo sapiens; experiment: Inhibition of self-induced amyloid beta (1 to 42) (unknown origin) peptide aggregation assessed as reduction in number of amyloid beta aggregates by TEM analysis
[10] = system: SH-SY5Y; experiment: Cytotoxicity against human SH-SY5Y cells assessed as reduction in cell viability at 25 uM after 24 hrs by MTT assay; format: cell-based
In short: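 SH-SY5Y cells grown in DMEM with FBS, penicillin/streptomycin, 5% CO2, 37 °C. Seeded at 10,000 cells/well and exposed to compound (6.25–100 µM) for 24 h at 37 °C. MTT added for 4 h, formazan dissolved in DMSO, absorbance read at 570 nm (reference 630 nm). Mean ± SD of three independent experiments.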

[11] = Half life in Sprague-Dawley rat at 3 mg/kg, iv by LC-MS/MS analysis; format: ADME, organism-based; details: in vivo
In short: (§2)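 Male SD rats (n=3, 220 ± 20 g) dosed 3 mg/kg i.v. or 10 mg/kg by oral gavage. Plasma proteins precipitated with two volumes of 0.5% formic acid/acetonitrile; supernatant quantified by LC-MS/MS.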

[12] = Cmax in Sprague-Dawley rat at 3 mg/kg, iv by LC-MS/MS analysis; format: ADME, organism-based; design: route intravenous, dose 3 mg/kg; details: in vivo; in short: as §2
[13] = AUC (0 to infinity) in Sprague-Dawley rat at 3 mg/kg, iv by LC-MS/MS analysis; format: ADME, organism-based; design: time infinity, route intravenous, dose 3 mg/kg; details: in vivo; in short: as §2
[14] = Clearance in Sprague-Dawley rat at 3 mg/kg, iv by LC-MS/MS analysis; format: ADME, organism-based; details: in vivo; in short: as §2
[15] = Half life in Sprague-Dawley rat at 10 mg/kg, po administered via gavage by LC-MS/MS analysis; format: ADME, organism-based; details: in vivo; in short: as §2
[16] = Tmax in Sprague-Dawley rat at 10 mg/kg, po administered via gavage by LC-MS/MS analysis; format: ADME, organism-based; details: in vivo; in short: as §2
[17] = Cmax in Sprague-Dawley rat at 10 mg/kg, po administered via gavage by LC-MS/MS analysis; format: ADME, organism-based; design: route oral, dose 10 mg/kg; details: in vivo; in short: as §2
[18] = AUC (0 to infinity) in Sprague-Dawley rat at 10 mg/kg, po administered via gavage by LC-MS/MS analysis; format: ADME, organism-based; design: route oral, time infinity, dose 10 mg/kg; details: in vivo; in short: as §2
[19] = Oral bioavailability in Sprague-Dawley rat at 10 mg/kg administered via gavage by LC-MS/MS analysis; format: ADME, organism-based; details: in vivo; in short: as §2

| SMILES | inhibition at 0.25 h, 100 µM [1] [%] | IC50 [2] [nM] | inhibition [4] [%] | Papp at 16 h [5] [×10⁻⁶ cm/s] | Ratio IC50 [3] | also measured |
| --- | --- | --- | --- | --- | --- | --- |
| C#CCN[C@@H]1CCc2ccccc21 [RASAGILINE] | 47.9 | – | – | – | – | Activity [6]: Active |
| C#CCN(C)CCCCCOc1ccc(C(C)=O)cc1OC | 39.5 | 6520 | 5.74 | 12.9 | > 15 | – |
| C#CCN(C)CCCCOc1ccc(C=O)c(OC)c1 | 29.4 | – | 0.86 | 13.1 | – | inhibition at 100 µM [7]: 41.2% |
| C#CCN(C)CCCOc1ccc2c(c1)OCCC2=O | 32.1 | 11400 | 7.77 | 9.21 | > 9 | – |
| C[C@]12CC[C@@H]3c4ccc(O)cc4CC[C@H]3[C@@H]1CC[C@@H]2O [ESTRADIOL] | – | – | – | 12.4 | – | – |
| CN(C)CCCN1c2ccccc2Sc2ccc(Cl)cc21 [CHLORPROMAZINE] | – | – | – | 7.12 | – | – |
| C#CCN(C)CCCCCCOc1ccc(C=O)c(OC)c1 | 37.4 | 552 | 0.99 | 11.2 | > 181 | – |
| C#CCN(C)CCCCCOc1ccc(C=O)c(OC)c1 | 27.1 | 5730 | 0.82 | 14 | > 17 | – |
| C#CCN(C)CCCCCCCCOc1ccc2c(c1)OCCC2=O | 28.6 | 422 | 0.34 | 8.91 | > 237 | – |
| COc1cc(/C=C/C(=O)CC(=O)/C=C/c2ccc(O)c(OC)c2)ccc1O | – | – | 46.1 | – | – | inhibition [9]: Active |
| C#CCN(C)CCCCOc1ccc(C(C)=O)cc1OC | 21.1 | 1150 | 21.8 | 12.5 | > 87 | – |

Second part, led by results:

| inhibition at 0.25 h, 100 µM [1] [%] | IC50 [2] [nM] | inhibition [4] [%] | Papp at 16 h [5] [×10⁻⁶ cm/s] | SMILES | Ratio IC50 [3] | also measured |
| --- | --- | --- | --- | --- | --- | --- |
| 11.7 | 51.9 | 9.76 | 8.3 | C#CCN(C)CCCCCCOc1ccc2c(c1)OCC2=O | > 1930 | – |
| 26.1 | 46.3 | 10.3 | 10.6 | C#CCN(C)CCCCCOc1ccc2c(c1)CCCC2=O | > 2160 | – |
| 6.04 | 4 | 40.8 | 10.2 | C#CCN(C)CCCCCOc1ccc2c(c1)OCCC2=O | > 2.5 10^4No_unit | inhibition (INH) [8]: Active; inhibition [9]: Active; Activity [10]: Non-Toxic; Activity [6]: Active; half-life [11]: 1.02 h; Cmax [12]: 639 ng/mL; AUC [13]: 247.74 ng·h/mL; CL [14]: 55.5 mL/min/kg; half-life [15]: 1.33 h; Tmax [16]: 0.3 h; Cmax [17]: 142 ng/mL; AUC(0-inf) [18]: 268 ng·h/mL; bioavailability [19]: 36.1% |
| 37.3 | 20.4 | 12.7 | 8.69 | C#CCN(C)CCCCCCOc1ccc(C(C)=O)cc1 | > 4900 | – |
| 30.9 | 72.5 | 13.4 | 8.7 | C#CCN(C)CCCCOc1ccc2c(c1)CCCC2=O | > 1380 | – |
| 28.6 | 56.5 | 6.18 | 10.6 | C#CCN(C)CCCCOc1ccc(C(C)=O)cc1 | > 1770 | – |
| 22.8 | 58.9 | 43.9 | 13.7 | C#CCN(C)CCCCOc1ccc2c(c1)OCCC2=O | > 1700 | – |
| 31 | 94.8 | 11.4 | 10.9 | C#CCN(C)CCCCCOc1ccc2c(c1)CCC2=O | > 1060 | – |
| 34.1 | 117 | 0.66 | 8.54 | C#CCN(C)CCCCCCOc1ccc2c(c1)OCCC2=O | > 855 | – |
| 32.3 | 101 | 22.2 | 10.5 | C#CCN(C)CCCCCOc1cccc(OC)c1 | > 991 | – |
| 25 | 133 | 18.1 | 8.58 | C#CCN(C)CCCCCCOc1ccc2c(c1)CCCC2=O | > 751 | – |
| 4.42 | 129 | 0.68 | 12.8 | C#CCN(C)CCCCCCOc1ccc2c(c1)CCC2=O | > 777 | – |
| 7.93 | 366 | 31.3 | 9.61 | C#CCN(C)CCCCOc1ccc2c(c1)CCC2=O | > 273 | – |
